≈ marks a conversion by molar mass, not a printed value. Calls of active or inactive are those of the source. The calls are words filed in the database; no cut-off is given here.
Legend:
[1] = test system: Staphylococcus aureus; assay: Antibacterial activity against methicillin-resistant Staphylococcus aureus 15187 treated for 24 hrs followed by compound treated at 2 to 16 times MIC measured after 24 hrs by micro dilution method; type: functional; conditions: Staphylococcus aureus, 15187, 24 h
Summary of the method: (§1)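 MBC taken from the same 24 h microdilution plates (Mueller Hinton broth, final inoculum 5 × 10^6 CFU mL-1, 37 °C). […] Spots were incubated 24 h and colonies counted. MBC is the lowest concentration giving a 3 log drop from the starting inoculum.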

[2] = test system: PC-3; assay: Antiproliferative activity against human PC3 cells after 48 hrs by sulforhodamine B assay; type: functional, cell-based; conditions: PC-3, 48 h
Summary of the method: (§2)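 Sulforhodamine B assay following NCI guidelines. Log-phase cells seeded at 10^4 cells/well and allowed to attach for 24 h at 37 °C, 5% CO2. Exposed 48 h to 1:10 serial dilutions, four replicate wells per condition. Fixed with 50% cold TCA for 1 h at 4 °C, stained, dye dissolved in tris buffer, OD read at 540 nm. Blank-subtracted growth expressed relative to untreated (100%) and reported as IC50.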

[3] = test system: Enterococcus; assay: Antibacterial activity against vancomycin-resistant Enterococcus after 24 hrs by micro dilution method; type: functional
Summary of the method: (§3)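 Broth microdilution in Mueller Hinton broth, two-fold serial dilutions, final 0.25 to 256 µg mL-1. Inoculum from 24 h culture in saline, set to 0.5 McFarland, diluted to a final 5 × 10^6 CFU mL-1. Plates held at 37 °C for 24 h and read by eye. MIC is the lowest concentration with no turbidity.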

[4] = test system: Staphylococcus aureus; assay: Antibacterial activity against methicillin-resistant Staphylococcus aureus 15187 after 24 hrs by micro dilution method; type: functional; conditions: Staphylococcus aureus, 15187, 24 h; summary of the method: as §3
[5] = test system: Aspergillus fumigatus; assay: Antifungal activity against Aspergillus fumigatus LSI-II; type: functional
[6] = test system: HL-60; assay: Antiproliferative activity against human HL60 cells after 48 hrs by sulforhodamine B assay; type: functional, cell-based; conditions: HL-60, 48 h; summary of the method: as §2
[7] = test system: MOLT-4; assay: Antiproliferative activity against human MOLT4 cells after 48 hrs by sulforhodamine B assay; type: functional, cell-based; conditions: MOLT-4, 48 h; summary of the method: as §2
[8] = test system: Candida albicans; assay: Antifungal activity against Candida albicans ATCC 90028; type: functional
[9] = test system: Staphylococcus aureus; assay: Antibacterial activity against Staphylococcus aureus ATCC 29213 after 24 hrs by micro dilution method; type: functional; conditions: ATCC 29213, 24 h
Summary of the method: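 Broth microdilution in Mueller Hinton broth. Inoculum from a 24 h culture in saline, set to 0.5 McFarland and diluted to a final 5 × 10^6 CFU mL-1. Two-fold serial dilutions, final 0.25–256 µg mL-1. Incubated 37 °C for 24 h and read visually. MIC is the lowest concentration with no turbidity.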

[10] = test system: Staphylococcus aureus; assay: Antibacterial activity against Staphylococcus aureus ATCC 29213 treated for 24 hrs followed by compound treated at 2 to 16 times MIC measured after 24 hrs by micro dilution method; type: functional; conditions: ATCC 29213, 24 h
[11] = test system: Enterococcus; assay: Antibacterial activity against vancomycin-resistant Enterococcus treated for 24 hrs followed by compound treated at 2 to 16 times MIC measured after 24 hrs by micro dilution method; type: functional; summary of the method: as §1
[12] = test system: HL-60; assay: Cell cycle arrest in human HL60 cells assessed as accumulation at sub-G1 phase at 10 uM after 18 hrs using propidium iodide staining by flow cytometry; type: functional
Summary of the method: (§4)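 Time-course sub-G1 analysis of HL-60 cells exposed to 10 µM and sampled at 0, 6, 9, 18 and 24 h. Ethanol fixation, RNase A and propidium iodide staining as for the dose series, then flow cytometric DNA content at 488 nm excitation.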

[13] = test system: HL-60; assay: Induction of apoptosis in human HL60 cells assessed as DNA discrete ladder pattern formation at 5 to 30 uM after 24 hrs using ethidium bromide staining by agarose gel electrophoresis analysis; type: functional, cell-based
[14] = test system: HL-60; assay: Cell cycle arrest in human HL60 cells assessed as accumulation at sub-G1 phase at 10 uM after 6 hrs using propidium iodide staining by flow cytometry; type: functional; summary of the method: as §4
[15] = test system: HL-60; assay: Cell cycle arrest in human HL60 cells assessed as accumulation at sub-G1 phase at 10 uM after 24 hrs using propidium iodide staining by flow cytometry; type: functional; summary of the method: as §4
[16] = test system: HL-60; assay: Cell cycle arrest in human HL60 cells assessed as accumulation at sub-G1 phase after 24 hrs using propidium iodide staining by flow cytometry; type: functional, cell-based
Summary of the method: (§5)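 Cell-cycle (sub-G1) profiling of HL-60 cells at 1 × 10^6 per well, treated 24 h at 1, 10, 30 or 100 µM. Washed in ice-cold PBS, fixed in 70% ethanol at -20 °C for 30 min. Treated with RNase A (0.1 mg/mL) at 37 °C for 30 min, then propidium iodide (50 µg/mL) for 30 min on ice in the dark. Read with doublet discrimination and 488 nm excitation.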

[17] = test system: HL-60; assay: Cell cycle arrest in human HL60 cells assessed as accumulation at sub-G1 phase at 10 uM after 9 hrs using propidium iodide staining by flow cytometry; type: functional; summary of the method: as §4
[18] = test system: HL-60; assay: Cell cycle arrest in human HL60 cells assessed as accumulation at sub-G1 phase at 100 uM after 24 hrs using propidium iodide staining by flow cytometry; type: functional; summary of the method: as §5
[19] = test system: HL-60; assay: Cell cycle arrest in human HL60 cells assessed as accumulation at sub-G1 phase at 1 uM after 24 hrs using propidium iodide staining by flow cytometry; type: functional; summary of the method: as §5
[20] = test system: HL-60; assay: Cell cycle arrest in human HL60 cells assessed as accumulation at sub-G1 phase at 30 uM after 24 hrs using propidium iodide staining by flow cytometry; type: functional; summary of the method: as §5
[21] = test system: HL-60; assay: Cell cycle arrest in human HL60 cells assessed as accumulation at sub-G1 phase at 10 uM after 3 hrs using propidium iodide staining by flow cytometry; type: functional

SMILES	MBC [1]	IC50 [2]	MIC [3]	MIC [4]	MIC [5]	IC50 [6]	IC50 [7]	MIC [8]	MIC [9]	MBC [10]	MBC [11]	other results
CCCc1ccc(O)c(-c2cc(CCC)cc(Br)c2O)c1	16 µg/mL (≈ 45.8 µM)	> 100 µM	16 µg/mL (≈ 45.8 µM)	16 µg/mL (≈ 45.8 µM)	inactive	> 100 µM	> 100 µM	inactive	8 µg/mL (≈ 22.9 µM)	8 µg/mL (≈ 22.9 µM)	32 µg/mL (≈ 91.6 µM)	–
CCCc1ccc(O)c(-c2cc(CCC)cc(I)c2O)c1	> 256 µg/mL	63 µM	> 256 µg/mL	> 256 µg/mL	inactive	45 µM	60 µM	inactive	> 256 µg/mL	> 256 µg/mL	> 256 µg/mL	–
CCCc1ccc(O)c(-c2cc(CCC)cc(Cl)c2O)c1	> 256 µg/mL	> 100 µM	> 256 µg/mL	> 256 µg/mL	inactive	85 µM	> 100 µM	inactive	> 256 µg/mL	> 256 µg/mL	> 256 µg/mL	–
CCCCc1ccc(O)c(-c2cc(CCCC)cc(Cl)c2O)c1	> 256 µg/mL	> 100 µM	> 256 µg/mL	> 256 µg/mL	inactive	> 100 µM	> 100 µM	inactive	> 256 µg/mL	> 256 µg/mL	> 256 µg/mL	–
CCCCc1ccc(O)c(-c2cc(CCCC)cc(Br)c2O)c1	1 µg/mL (≈ 2.65 µM)	74 µM	1 µg/mL (≈ 2.65 µM)	1 µg/mL (≈ 2.65 µM)	inactive	25 µM	35 µM	inactive	2 µg/mL (≈ 5.3 µM)	2 µg/mL (≈ 5.3 µM)	2 µg/mL (≈ 5.3 µM)	–
CCCCc1ccc(O)c(-c2cc(CCCC)cc(I)c2O)c1	> 256 µg/mL	60 µM	> 256 µg/mL	> 256 µg/mL	inactive	50 µM	66 µM	inactive	> 256 µg/mL	> 256 µg/mL	> 256 µg/mL	–
CC[C@H]1OC(=O)[C@H](C)[C@@H](O[C@H]2C[C@@](C)(OC)[C@@H](O)[C@H](C)O2)[C@H](C)[C@@H](O[C@@H]2O[C@H](C)C[C@H](N(C)C)[C@H]2O)[C@](C)(O)C[C@@H](C)C(=O)[C@H](C)[C@@H](O)[C@]1(C)O [ERYTHROMYCIN]	64 µg/mL (≈ 87.2 µM)	–	64 µg/mL (≈ 87.2 µM)	64 µg/mL (≈ 87.2 µM)	–	–	–	–	0.5 µg/mL (≈ 0.681 µM)	1 µg/mL (≈ 1.36 µM)	64 µg/mL (≈ 87.2 µM)	–
CCCCc1cc(I)c(O)c(-c2cc(CCCC)cc(I)c2O)c1	4 µg/mL (≈ 7.27 µM)	2 µM	4 µg/mL (≈ 7.27 µM)	4 µg/mL (≈ 7.27 µM)	inactive	2 µM	10 µM	inactive	4 µg/mL (≈ 7.27 µM)	4 µg/mL (≈ 7.27 µM)	8 µg/mL (≈ 14.5 µM)	Activity [12]: 44%; Activity [13]: Active; Activity [14]: 21%; Activity [15]: 52%; Activity [16]: Dose-dependent effect; Activity [17]: 33%; Activity [18]: 78%; Activity [19]: 12%; Activity [20]: 67%; Activity [21]: 14%
C=CCc1ccc(O)c(-c2cc(CC=C)ccc2O)c1 [MAGNOLOL]	32 µg/mL (≈ 120 µM)	62 µM	32 µg/mL (≈ 120 µM)	32 µg/mL (≈ 120 µM)	–	48 µM	58 µM	–	16 µg/mL (≈ 60.1 µM)	32 µg/mL (≈ 120 µM)	32 µg/mL (≈ 120 µM)	–
CCCc1cc(Br)c(O)c(-c2cc(CCC)cc(Br)c2O)c1	4 µg/mL (≈ 9.34 µM)	95 µM	4 µg/mL (≈ 9.34 µM)	4 µg/mL (≈ 9.34 µM)	inactive	30 µM	55 µM	inactive	4 µg/mL (≈ 9.34 µM)	4 µg/mL (≈ 9.34 µM)	8 µg/mL (≈ 18.7 µM)	–
